The array DNA melting data of Ke et al. (doi:10.1101/2024.01.08.574731)

Tests used:
[1] = folding enthalpy; higher = less favourable; fluorescence melt of hairpins on a sequencing array, two-state fit; conditions: sodium 0.088 M
Procedure, shortened: (§1)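 Melting temperature and folding enthalpy were derived from bootstrapped two-state fits. The fitted temperatures were raised by 9.35 °C to agree with UV melts, and four replicates were combined by inverse variance. The underlying data were Cy3 fluorescence images of library hairpins, with annealed Cy3 and quencher oligos, on a sequenced MiSeq flow cell in 50 mM Na-HEPES pH 8.0, 25 mM NaCl, taken in 2.5 °C steps up to 60 °C, normalised to pre-quench Cy3 and to control constructs.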

[2] = melting temperature; fluorescence melt of hairpins on a sequencing array, two-state fit, raised by 9.35 °C to match UV melts; conditions: sodium 0.088 M
Procedure, shortened: as §1

Sequence | folding enthalpy [1] [kcal/mol] | Tm [2] [°C]
GAACGACGAAAGTCATTC (((.(((....))).))) | -21.6 | 38.6
GAACGAGGAAACTCATTC (((.(((....))).))) | -15.5 | 24.8
GAACGAGGAAACTCGTCC (.(((((....))))).) | -13.7 | 37.8
GAACGAGGAAACTCGTTC (((((((....))))))) | -41.2 | 63.8
GAACGCCGAAAGGCTTC (((.(((....)))))) | -14.1 | 44.1
GAACGCGAAAGCGAATTC ((((((....)))..))) | -10.7 | 28.8
GAACGCGAAAGCGCGTTC ((((((....)))..))) | -25.5 | 63.1
GAACGCGAAAGCGGATTC ((((((....)))..))) | -15.8 | 49.5
GAACGCGGAAACGTGTTC ((((.((....)).)))) | -37.7 | 56
GAACGGCGAAAGCCTTTC (((.(((....))).))) | -18 | 39.7
GAACGGGGAAACCCATTC (((.(((....))).))) | -19 | 33.2
GAACTACGAAAGTAATTC (((.(((....))).))) | -17.3 | 31.5
GAACTAGGAAACTAGCTC ((.((((....)))).)) | -21.3 | 29
GAACTAGGAAACTGGTTC ((((.((....)).)))) | -29 | 43
GAACTCCGAAAGGATTTC (((.(((....))).))) | -23.5 | 35.2
GAACTCGGAAACGAGTTC (((((((....))))))) | -40.9 | 67
GAACTGACGAAAGTCTTC (((..(((....)))))) | -8.83 | 23.7
GAAGACCCGAAAGGGTTC (((..(((....)))))) | -8.91 | 32.6
GAAGACCGAAAGGTTTTC (((.(((....))).))) | -27.4 | 47.9
GAAGACGAAAGTCAGTTC ((((((....)))..))) | -15 | 24
GAAGACGAAAGTCGGTTC ((((((....)))..))) | -12.8 | 34.4
GAAGACGGAAACATCTTC (((((.(....).))))) | -20 | 29.8
GAAGACGGAAACGTCCTC ((.((((....)))).)) | -11.9 | 35.9

Sequence | folding enthalpy [1] [kcal/mol] | Tm [2] [°C]
GAAGACGGAAACGTTTTC (((.(((....))).))) | -32.6 | 41.1
GAAGAGCCGAAAGGCTTC (((..(((....)))))) | -9.43 | 31.6
GAAGAGGGAAACCTCCTC ((.((((....)))).)) | -14.9 | 26.4
GAAGAGGGAAACCTCTCC (.(((((....))))).) | -12.5 | 34.2
GAAGAGGGAAACCTCTTC (((((((....))))))) | -33.5 | 55.3
GAAGATCCGAAAGGATTC (((..(((....)))))) | -12.6 | 31.3
GAAGCACGAAAGTGGTTC (((.(((....))).))) | -31.6 | 61.3
GAAGCAGGAAACTACTTC ((((.((....)).)))) | -19 | 31.7
GAAGCAGGAAACTGCCTC ((.((((....)))).)) | -13.2 | 34.5
GAAGCCGAAAGGCCGTTC ((((((....)))..))) | -6.55 | 26.6
GAAGCCGAAAGGCTTTC ((((((....))).))) | -11.1 | 54.2
GAAGCGAAAGCTTC (((((....))))) | -25.7 | 68.1
GAAGCGCGAAAGCGTTC (((.(((....)))))) | -10.6 | 41.2
GAAGCGGGAAACCGCCTC ((.((((....)))).)) | -10.8 | 36.7
GAAGCGGGAAACCGCTCC (.(((((....))))).) | -10.3 | 42.5
GAAGGAGAAATCCTTC ((((((....)))))) | -26.8 | 46.3
GAAGGCCGAAAGGCATTC (((.(((....))).))) | -24.2 | 62.6
GAAGGCGGAAACACCTTC (((((.(....).))))) | -30.9 | 42.7
GAAGGCGGAAACGCTTTC (((.(((....))).))) | -24.9 | 48.2
GAAGGGCGAAAGCCATTC (((.(((....))).))) | -22.2 | 57.1
GAAGGGCGAAAGCCTTC (((.(((....)))))) | -14.3 | 50.8
GAAGGGGAAACCCTTC ((((((....)))))) | -28.6 | 53.8
GAAGGTGGAAACACCTCC (.(((((....))))).) | -12.3 | 40.8

Sequence | folding enthalpy [1] [kcal/mol] | Tm [2] [°C]
GAAGTAGGAAACCACTTC (((((.(....).))))) | -24.7 | 34.8
GAAGTAGGAAACTACTCC (.(((((....))))).) | -11.4 | 32.5
GAAGTAGGAAACTACTTC (((((((....))))))) | -42.6 | 52.5
GAAGTCGGAAACGACTTC (((((((....))))))) | -36.4 | 66
GAAGTCGGAAACGGCTTC ((((.((....)).)))) | -39.7 | 54.5
GAAGTGCGAAAGCAGTTC (((.(((....))).))) | -33.5 | 57.5
GAAGTGCGAAAGCATTTC (((.(((....))).))) | -23.5 | 51
GAAGTGGAAACACTTC ((((((....)))))) | -33.7 | 54
GAAGTGGGAAACCACCTC ((.((((....)))).)) | -13.7 | 32.2
GAAGTTGAAAAACTTC ((((((....)))))) | -28.1 | 48.5
GAAGTTGGAAACGATTTC (((.(.(....).).))) | -20.9 | 36.7
GAATAACGAAAGTTCTTC (((.(((....))).))) | -20.7 | 32.2
GAATAACGAAAGTTGTTC (((.(((....))).))) | -31 | 45.5
GAATAAGCGAAAGCTTTC (((..(((....)))))) | -9.51 | 25.7
GAATACCGAAAGGTGTTC (((.(((....))).))) | -40.3 | 51.2
GAATACCGAAAGGTTTTC (((.(((....))).))) | -25.7 | 39.5
GAATACGAAAGTACTTC ((((((....))).))) | -17 | 30.2
GAATACGAAAGTAGCTTC ((((((....)))..))) | -16.4 | 33.9
GAATAGCCGAAAGGCTTC (((..(((....)))))) | -7.5 | 25.5
GAATAGCGAAAGCTTTC (((.(((....)))))) | -11.6 | 33.7
GAATAGGGAAACCTGTTC (((.(((....))).))) | -30.6 | 38.2
GAATCACGAAAGTGGTTC (((.(((....))).))) | -40.3 | 53.2
GAATCAGGAAACTGACTC ((.((((....)))).)) | -17.3 | 28.7

Sequence | folding enthalpy [1] [kcal/mol] | Tm [2] [°C]
GAATCCCGAAAGGGTTTC (((.(((....))).))) | -23.6 | 45.6
GAATCCGAAAGGAATTC ((((((....))).))) | -23.6 | 39.7
GAATCCGAAAGGACTTC ((((((....))).))) | -19.4 | 35.8
GAATCCGAAAGGATTTC ((((((....))).))) | -13.8 | 48.6
GAATCCGGAAACAGATTC (((((.(....).))))) | -19.5 | 31.3
GAATCCGGAAACGAATTC ((((.((....)).)))) | -21.1 | 34.1
GAATCGCGAAAGCGGTTC (((.(((....))).))) | -30.3 | 61.7
GAATCGGGAAACCAATTC ((((.((....)).)))) | -16.3 | 28.4
GAATCGGGAAACCGGTTC (((.(((....))).))) | -35.8 | 50.2
GAATCGGGAAACTGATTC (((((.(....).))))) | -38.9 | 45.5
GAATCTGAAAAGATTC ((((((....)))))) | -36.8 | 49.8
GAATCTGGAAACAGATTC (((((((....))))))) | -49.8 | 55.6
GAATGAGGAAACTCATTC (((((((....))))))) | -37.3 | 52.8
GAATGCGAAAGCACTTC ((((((....))).))) | -16.2 | 40.9
GAATGCGAAAGCAGGTTC ((((((....)))..))) | -8.65 | 30.4
GAATGCGAAAGCAGTTC ((((((....))).))) | -13.9 | 41.8
GAATGGGGAAACCCACTC ((.((((....)))).)) | -13.1 | 30
GAATGTGGAAACATGTTC (((..((....))..))) | -18.7 | 31.4
GAATTAGAAATAATTC ((((((....)))))) | -18.5 | 33.3
GAATTAGGAAACTAATTC (((((((....))))))) | -38.8 | 46.9
GAATTCCGAAAGGAGTTC (((.(((....))).))) | -33.6 | 49
GAATTGAAAAATTC (((((....))))) | -13.5 | 31.7
